Measurements from PMC7596007 (Cell, 2020).

Legend:
[1] = system: cardiovascular and respiratory functions of rats; assay: Non-invasive measurement of cardiovascular and respiratory functions; assay type: in vivo; conditions: rat
Summary of the method: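 Anaesthetised rats had the neck trimmed for a size-matched collar sensor of a non-invasive pulse oximeter. Recorded heart rate, pulse distention (local blood flow), breath rate and oxygen saturation after test compound or SBECD vehicle. Monitored 60-600 min; maximal signal deflection taken; 1-4 animals per dose.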

[2] = biological target: fast skeletal myosin-2 isoforms isolated from rabbit psoas muscle (Oryctolagus cuniculus, UniProt Q28641); assay: Actin-activated steady-state ATPase inhibition, rabbit psoas skeletal myosin; assay type: biochemical
Summary of the method: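 Rabbit psoas S1 made by α-chymotrypsin digestion (0.25 mg/ml, 10 min, 25°C), stopped with 3 mM PMSF, then purified on MonoS. Assayed by NADH-PK/LDH coupled ATPase at 25°C for 15 min: 0.5 mM ATP, 25 μM F-actin, 10 mM MOPS pH 7.0, 4 mM MgCl2. Rate read at 340 nm by linear regression; inhibitor at varied concentrations, 1% DMSO.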

[3] = biological target: slow skeletal/β-cardiac myosin isolated from left ventricle of porcine heart (Sus scrofa, UniProt P79293); assay: Actin-activated steady-state ATPase inhibition, porcine cardiac myosin; assay type: biochemical; conditions: even at extremely high concentrations
slow skeletal/β-cardiac myosin isolated from left ventricle of porcine heart, sequence (P79293 85-778 limits assumed): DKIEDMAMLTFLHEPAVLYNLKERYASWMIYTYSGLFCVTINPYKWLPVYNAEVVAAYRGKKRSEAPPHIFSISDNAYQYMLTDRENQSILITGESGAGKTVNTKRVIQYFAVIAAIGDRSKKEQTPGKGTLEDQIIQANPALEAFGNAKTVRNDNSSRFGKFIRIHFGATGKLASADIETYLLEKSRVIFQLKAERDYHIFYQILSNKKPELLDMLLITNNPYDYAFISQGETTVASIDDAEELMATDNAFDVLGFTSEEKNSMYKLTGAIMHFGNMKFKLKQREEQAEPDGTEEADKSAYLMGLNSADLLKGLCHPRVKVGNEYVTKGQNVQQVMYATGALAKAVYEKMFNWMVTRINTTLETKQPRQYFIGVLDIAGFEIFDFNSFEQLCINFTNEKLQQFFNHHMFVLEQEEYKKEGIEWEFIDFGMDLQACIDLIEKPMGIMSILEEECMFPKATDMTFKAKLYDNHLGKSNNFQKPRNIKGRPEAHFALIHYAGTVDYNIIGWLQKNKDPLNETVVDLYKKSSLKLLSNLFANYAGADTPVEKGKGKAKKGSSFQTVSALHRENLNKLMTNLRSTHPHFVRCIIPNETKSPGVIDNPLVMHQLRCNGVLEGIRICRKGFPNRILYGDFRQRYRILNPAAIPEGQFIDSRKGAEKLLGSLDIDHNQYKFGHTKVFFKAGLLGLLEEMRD

[4] = biological target: smooth muscle myosin-2 (Gallus gallus, UniProt P10587); assay: Actin-activated steady-state ATPase inhibition, smooth muscle myosin; assay type: biochemical, chicken; conditions: even at extremely high concentrations
smooth muscle myosin-2, sequence (P10587 84-789 limits assumed): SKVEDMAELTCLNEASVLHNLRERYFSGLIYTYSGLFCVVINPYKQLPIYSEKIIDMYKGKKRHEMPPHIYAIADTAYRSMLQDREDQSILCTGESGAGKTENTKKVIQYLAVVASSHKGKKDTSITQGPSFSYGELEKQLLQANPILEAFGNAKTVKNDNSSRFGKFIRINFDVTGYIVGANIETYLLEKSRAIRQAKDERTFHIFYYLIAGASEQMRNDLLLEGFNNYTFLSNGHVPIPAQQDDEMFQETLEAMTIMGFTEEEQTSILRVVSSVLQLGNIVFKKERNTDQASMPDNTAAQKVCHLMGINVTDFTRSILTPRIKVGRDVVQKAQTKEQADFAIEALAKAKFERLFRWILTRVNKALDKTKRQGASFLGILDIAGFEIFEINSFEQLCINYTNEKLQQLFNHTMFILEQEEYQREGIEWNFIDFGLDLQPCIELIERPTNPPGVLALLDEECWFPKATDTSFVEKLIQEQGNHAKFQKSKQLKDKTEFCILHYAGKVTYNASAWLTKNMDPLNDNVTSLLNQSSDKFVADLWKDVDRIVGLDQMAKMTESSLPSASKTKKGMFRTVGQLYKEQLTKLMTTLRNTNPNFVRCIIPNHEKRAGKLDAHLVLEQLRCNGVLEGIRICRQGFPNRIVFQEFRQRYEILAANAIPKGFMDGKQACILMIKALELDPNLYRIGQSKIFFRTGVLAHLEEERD
smooth muscle myosin-2, sequence (P02607 whole entry partner): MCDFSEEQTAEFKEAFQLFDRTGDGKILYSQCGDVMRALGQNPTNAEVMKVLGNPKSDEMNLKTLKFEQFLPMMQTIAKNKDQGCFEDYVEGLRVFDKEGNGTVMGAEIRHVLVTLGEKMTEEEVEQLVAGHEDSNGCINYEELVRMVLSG
Summary of the method: (§1)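 Steady-state actin-activated ATPase measured by NADH-PK/LDH coupled assay at 25°C for 15 min. Buffer: 10 mM MOPS pH 7.0, 4 mM MgCl2, 2 mM β-mercaptoethanol, with 0.5 mM ATP, 25 μM F-actin, 1 mM PEP, 200 μM NADH and 2% PK/LDH. NADH decrease followed at 340 nm; activity taken from linear regression of absorbance over time. Inhibitor added at varied concentrations in DMSO (1% final).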

[5] = biological target: NM2A (Homo sapiens, UniProt P35579); assay: Actin-activated steady-state ATPase inhibition, NM2A; assay type: biochemical; conditions: even at extremely high concentrations
NM2A, sequence (P35579 1-775): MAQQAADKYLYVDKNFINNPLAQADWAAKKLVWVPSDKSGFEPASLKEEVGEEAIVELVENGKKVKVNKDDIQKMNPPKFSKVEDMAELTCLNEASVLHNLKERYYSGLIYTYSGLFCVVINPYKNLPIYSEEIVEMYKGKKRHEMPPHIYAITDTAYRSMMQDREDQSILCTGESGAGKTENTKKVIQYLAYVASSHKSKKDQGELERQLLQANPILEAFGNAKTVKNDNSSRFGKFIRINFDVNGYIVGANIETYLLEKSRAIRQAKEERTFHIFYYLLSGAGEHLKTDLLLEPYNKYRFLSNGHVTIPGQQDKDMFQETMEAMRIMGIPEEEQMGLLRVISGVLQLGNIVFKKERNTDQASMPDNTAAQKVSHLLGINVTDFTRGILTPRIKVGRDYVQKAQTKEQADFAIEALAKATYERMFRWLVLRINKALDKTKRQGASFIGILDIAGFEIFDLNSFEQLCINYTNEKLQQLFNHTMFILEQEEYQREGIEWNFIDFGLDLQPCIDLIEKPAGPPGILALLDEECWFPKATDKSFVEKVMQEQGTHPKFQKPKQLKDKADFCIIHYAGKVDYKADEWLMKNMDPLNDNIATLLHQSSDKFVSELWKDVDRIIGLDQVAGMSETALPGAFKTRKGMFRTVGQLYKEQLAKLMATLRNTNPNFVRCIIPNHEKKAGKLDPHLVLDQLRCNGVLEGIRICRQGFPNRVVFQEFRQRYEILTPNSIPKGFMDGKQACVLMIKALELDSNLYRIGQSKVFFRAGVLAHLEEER
Summary of the method: as §1

[6] = biological target: NM2B (Homo sapiens, UniProt P35580); assay: Actin-activated steady-state ATPase inhibition, NM2B; assay type: biochemical; conditions: even at extremely high concentrations
Summary of the method: as §1

[7] = biological target: human non-muscle myosin-2C (NM2C) (Homo sapiens, UniProt Q7Z406); assay: Actin-activated steady-state ATPase inhibition, NM2C wild type; assay type: biochemical; conditions: wild-type form
human non-muscle myosin-2C (NM2C), sequence (Q7Z406 1-799): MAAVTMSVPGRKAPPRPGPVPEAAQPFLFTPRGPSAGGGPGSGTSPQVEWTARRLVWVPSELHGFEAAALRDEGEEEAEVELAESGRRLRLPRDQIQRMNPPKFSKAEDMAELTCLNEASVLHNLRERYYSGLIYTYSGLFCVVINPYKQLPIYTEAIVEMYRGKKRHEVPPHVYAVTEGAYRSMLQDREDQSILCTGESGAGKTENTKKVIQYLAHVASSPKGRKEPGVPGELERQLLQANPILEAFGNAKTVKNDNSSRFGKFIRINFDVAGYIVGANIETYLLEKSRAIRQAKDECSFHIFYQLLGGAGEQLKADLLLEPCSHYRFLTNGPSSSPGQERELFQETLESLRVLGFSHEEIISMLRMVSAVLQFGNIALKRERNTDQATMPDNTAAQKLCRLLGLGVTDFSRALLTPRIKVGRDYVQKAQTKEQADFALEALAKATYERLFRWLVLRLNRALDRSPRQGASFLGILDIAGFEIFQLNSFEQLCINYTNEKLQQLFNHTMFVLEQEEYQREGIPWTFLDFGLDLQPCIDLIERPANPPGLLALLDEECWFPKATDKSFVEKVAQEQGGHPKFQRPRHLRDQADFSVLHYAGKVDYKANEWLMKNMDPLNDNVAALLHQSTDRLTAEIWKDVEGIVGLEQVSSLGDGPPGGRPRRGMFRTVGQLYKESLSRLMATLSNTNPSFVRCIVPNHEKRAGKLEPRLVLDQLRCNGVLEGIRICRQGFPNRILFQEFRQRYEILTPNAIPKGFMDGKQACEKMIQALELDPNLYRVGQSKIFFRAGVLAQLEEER
Summary of the method: as §1

[8] = biological target: NM2C^F490L variant (Homo sapiens, UniProt Q7Z406, F490L); assay: Actin-activated steady-state ATPase inhibition, NM2C F490L variant; assay type: biochemical; conditions: expressed variant
NM2C^F490L variant, sequence (Q7Z406 1-799 F490L): as the sequence (Q7Z406 1-799) above, with F490L counted along it
Summary of the method: as §1

[9] = biological target: expressed human β-cardiac myosin (Homo sapiens, UniProt P12883); assay: Actin-activated steady-state ATPase inhibition, expressed human β-cardiac myosin; assay type: biochemical
expressed human β-cardiac myosin, sequence (P12883 85-778 limits assumed): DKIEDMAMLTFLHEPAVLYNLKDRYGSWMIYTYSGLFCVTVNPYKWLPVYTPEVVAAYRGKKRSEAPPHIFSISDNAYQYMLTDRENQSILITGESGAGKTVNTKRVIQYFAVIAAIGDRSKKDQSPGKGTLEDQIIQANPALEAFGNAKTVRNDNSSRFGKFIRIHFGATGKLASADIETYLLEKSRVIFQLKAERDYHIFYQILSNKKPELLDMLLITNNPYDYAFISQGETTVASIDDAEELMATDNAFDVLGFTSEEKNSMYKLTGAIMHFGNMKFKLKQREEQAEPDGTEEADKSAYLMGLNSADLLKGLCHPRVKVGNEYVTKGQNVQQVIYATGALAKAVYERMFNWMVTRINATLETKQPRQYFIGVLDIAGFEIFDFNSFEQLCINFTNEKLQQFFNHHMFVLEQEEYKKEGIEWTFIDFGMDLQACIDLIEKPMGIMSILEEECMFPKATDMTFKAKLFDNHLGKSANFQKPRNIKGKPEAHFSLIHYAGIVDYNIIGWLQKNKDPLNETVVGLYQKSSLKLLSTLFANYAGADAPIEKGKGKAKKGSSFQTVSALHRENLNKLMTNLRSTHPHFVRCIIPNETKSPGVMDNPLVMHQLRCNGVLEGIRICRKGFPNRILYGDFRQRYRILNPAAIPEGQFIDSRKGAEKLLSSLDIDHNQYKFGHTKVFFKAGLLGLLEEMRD
expressed human β-cardiac myosin, sequence (P08590 whole entry partner): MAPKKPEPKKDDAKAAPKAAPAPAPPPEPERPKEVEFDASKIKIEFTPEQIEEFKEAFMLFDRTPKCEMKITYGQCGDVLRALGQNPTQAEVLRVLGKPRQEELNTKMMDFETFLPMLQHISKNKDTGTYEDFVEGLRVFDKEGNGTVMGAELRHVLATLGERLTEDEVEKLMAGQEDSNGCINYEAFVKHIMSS
Summary of the method: as §1

[10] = system: skeletal myosin samples from m.vastus lateralis; assay: Actin-activated ATPase inhibition, human m. vastus lateralis biopsy myosin; assay type: biochemical; conditions: patient-derived biopsies; 56% fast isoforms
[11] = system: skeletal myosin samples from m.soleus; assay: Actin-activated ATPase inhibition, human m. soleus biopsy myosin; assay type: biochemical; conditions: patient-derived biopsy; 28% fast isoforms
[12] = biological target: β-cardiac myosin isolated from human heart left ventricle (Homo sapiens, UniProt P12883); assay: Actin-activated ATPase inhibition, human heart left ventricle myosin; assay type: biochemical
β-cardiac myosin isolated from human heart left ventricle, sequence (P12883 85-778 limits assumed): as the sequence (P12883 85-778 limits assumed) above
β-cardiac myosin isolated from human heart left ventricle, sequence (P08590 whole entry partner): as the sequence (P08590 whole entry partner) above
Summary of the method: as §1

[13] = system: rat hindleg isometric force; assay: Isometric force measurement of rat hindleg; assay type: in vivo
[14] = Concentration measurement from tissue samples; assay type: in vivo; conditions: rat
Summary of the method: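 Male Wistar rats (200-250 g) dosed i.p. or orally, over-anaesthetised; tissues collected and frozen at −80°C. Extracts chloroform-dried, taken up in 50/50 water-acetonitrile, sonicated, centrifuged, then ultracentrifuged (60,000 rpm, 10°C, 60 min). HPLC-MS on RP-18 column, isocratic 50% H2O (0.1% TFA)/50% ACN (0.09% TFA), 0.5 ml/min. Quantified from 400 nm peak area against a calibration curve.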

[15] = system: spastic rats after pyramidal tract lesion; assay: Spastic cerebral palsy rat model, open-field gait analysis; assay type: in vivo; conditions: for ratio of left turns: Rat-A, 15% before
Summary of the method: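 Spasticity induced in rats by stereotaxic injection of 15 μl ethanol into the left pyramidal tract (ML −0.8, AP −10, DV 9.7 mm from dura). Rats filmed for 15 min in an 80×80 cm open field with transparent floor, with deep-learning 3D paw tracking. Gait parameters Z-scored and run through PCA. Falls and cramps normalised to distance. Oral 15 or 20 mg/kg; recorded before and 1-21 h after dosing.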

[16] = system: spastic rats after pyramidal tract lesion; assay: Spastic cerebral palsy rat model, cylinder assay; assay type: in vivo; conditions: Rat-B and C, three and five hours after oral 20 mg/kg treatment
[17] = system: Caco-2; assay: Caco-2 permeability assay; assay type: in vitro ADME; conditions: faster transfer in the absorptive direction over the excretive direction
Summary of the method: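 Outsourced Caco-2 permeability, measured apical-to-basolateral and basolateral-to-apical, in the presence of two transporter inhibitors. Mean ± SD, n = 2.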

[18] = biological target: hERG potassium channel (Homo sapiens, UniProt Q12809); assay: Predictor hERG Fluorescence Polarization Assay; assay type: binding; conditions: up to 5 μM
Summary of the method: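 Outsourced hERG fluorescence-polarisation binding assay, test compound up to 5 μM. Mean ± SEM, n = 2.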

[19] = system: 186 different human G-protein-coupled-receptors (GPCRs); assay: gpcrMAX panel; assay type: cell-based; conditions: 5 μM; 186 GPCRs
Summary of the method: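 gpcrMAX service panel of 186 human GPCRs from 60 families, read in both agonist and inhibition modes; test compound at 5 μM. Mean ± SEM, n = 2.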

[20] = system: 484 kinases; assay: SelectScreen Kinase Profiling panel; assay type: biochemical, human; conditions: 5 μM
Summary of the method: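 Outsourced SelectScreen panel of wild-type and common mutant human kinases; test compound at 5 μM. Mean ± SEM, n = 2.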

[21] = system: 23 human hormone nuclear receptors (HNR); assay: SelectScreen Nuclear Receptor Profiling; assay type: binding; conditions: 5 μM; 23 receptors
Summary of the method: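 Outsourced SelectScreen binding profile on 23 human hormone nuclear receptors; test compound at 5 μM. Mean ± SEM, n = 2.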

[22] = system: human adult dermal fibroblast (hDFa); assay: CyQUANT LDH Cytotoxicity assay, dermal fibroblasts; assay type: cell-based; conditions: 20 μM and 50 μM, 48 and 120 hours
Summary of the method: (§2)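 LDH release (CyQUANT kit, per manufacturer) from human adult dermal and lung fibroblasts. Cells exposed to 20 or 50 μM test compound for 48 and 120 h.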

[23] = system: human adult lung (hLFa) fibroblast; assay: CyQUANT LDH Cytotoxicity assay, lung fibroblasts; assay type: cell-based; conditions: 20 μM and 50 μM, 48 and 120 hours
Summary of the method: as §2

[24] = system: TA98; assay: Ames MPF reverse mutagenicity assay, TA98; assay type: cell-based, S.typhimurium; conditions: absence and presence of rat liver S9 fraction
Summary of the method: (§3)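 Ames MPF reverse mutagenicity run per kit instructions on Salmonella TA98 and TA100. Each strain tested without and with phenobarbital/β-naphthoflavone-induced rat liver S9 fraction.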

[25] = system: TA100; assay: Ames MPF reverse mutagenicity assay, TA100; assay type: cell-based, S.typhimurium; conditions: absence and presence of rat liver S9 fraction
Summary of the method: as §3

Cc1ccc2c(c1)C(=O)[C@]1(O)CCN(c3ccc(N)cc3)C1=N2 [AmBleb, para-aminoblebbistatin, reference compound]
time to death due to heart failure ([1]; 16 mg/kg): ≤ 15 min

Cc1cc2c(s1)N=C1N(c3ccc(N4CCOCC4)cc3)CC[C@@]1(O)C2=O [MPH-220]
ATPase inhibition of fast skeletal myosin (selectivity, in words) [2]: selective inhibition
ATPase activity inhibition of cardiac myosin [3]: did not inhibit
ATPase activity inhibition of smooth muscle myosin-2 [4]: did not inhibit
ATPase activity inhibition of NM2A [5]: did not inhibit
ATPase activity inhibition of NM2B [6]: did not inhibit
ATPase activity inhibition of NM2C [7]: not inhibited
ATPase sensitivity of NM2C F490L variant [8]: became sensitive
ATPase activity inhibition of expressed human β-cardiac myosin [9]: essentially unaffected
ATPase inhibition of m.vastus lateralis myosin sample [10]: 70%
ATPase inhibition of m.soleus myosin sample [11]: 29%
ATPase inhibition of human heart left ventricle β-cardiac myosin (in words) [12]: unaffected
isometric force decrease τi.p. ([13]; 18 mg/kg, intraperitoneal injection in 200 μl DMSO, anesthetized rats): 34 min
leg phase before force decrease, corresponding to absorption ([13]; 18 mg/kg, oral in 30% SBECD): 17 min
isometric force decrease τp.o. ([13]; 18 mg/kg, orally through gavage tube in 30% SBECD, anesthetized rats): 53 min
persistence of decreased force ([13]; rat hindleg, oral treatment): more than 10 hours
effect on cardiovascular and respiratory functions ([1]; 18 mg/kg): neither 13 mg/kg MPH-188 (H) nor 18 mg/kg MPH-220 (I) had any significant effect
cardiac and respiratory functions versus excipient control ([1]; 10-hour experiments under anesthesia): neither cardiac nor respiratory functions differed significantly
maximum decrease in heart rate and blood flow parameters ([1]; 10-hour-long anesthesia): ≤ 25%
cardiac function ([1]; concentration range effective in force relaxation): not perturbed
concentration in the diaphragm [14]: much lower compared to other striated muscle samples
concentration in the liver [14]: only temporarily elevated
concentration in target muscles relative to the inhibitory constant [IC50] ([14]; after 3 hours): 10 fold
elimination from blood and other tissues ([14]; after 3 hours): completely eliminated
concentration in cardiac tissue ([14]; high doses (up to 130 mg/kg)): 3000 to 7000 nM
accumulation in skeletal muscle samples over other tissues ([14]; versus brain, heart, kidney and blood): few-fold accumulation
ratio of left turns ([15]; 40 minutes after 15 mg/kg treatment): 38%
ratio of left turns ([15]; three hours after 15 mg/kg treatment): 51%
relative frequency of random falling and spontaneous cramping ([15]; Rat-C, 20 mg/kg, open field test): decreased drastically
persistence of enhanced gait functions ([15]; Rat-D, 20 mg/kg): persistent for five hours
PC1 scores (major gait component) ([15]; global PCA, 20 mg/kg oral): significantly decreased
time of maximal effect on PC1 scores ([15]; global PCA, 20 mg/kg oral): 3 h
standing up in the cylinder, wall touches with both forepaws [16]: same number of events as their healthy littermates
Caco-2 permeability [17]: highly permeable
hERG potassium channel inhibition [18]: did not observe inhibition
GPCR inhibition or activation [19]: ≤ 30%
kinase inhibition [20]: ≤ 20%
effect on hormone nuclear receptors [21]: remained unaffected
cytotoxicity (LDH) [22]: not toxic
cytotoxicity (LDH) [23]: not toxic
mutagenicity, frameshift (TA98) [24]: Lack of mutagenicity
mutagenicity, base-pair substitution (TA100) [25]: Lack of mutagenicity

Cc1ccc2c(c1)C(=O)C1(O)CCN(c3ccccc3)C1=N2 (stereo not drawn) [blebbistatin, reference compound]
ATPase activity inhibition of expressed human β-cardiac myosin [9]: completely blocked
ATPase inhibition of m.vastus lateralis myosin sample [10]: more than 90%
ATPase activity reduction of human cardiac myosin sample ([12]; human heart left ventricle): more than 90%
